Compound activity: PubChem BioAssay, several laboratories
The list is not random: actives were taken first. Their share in the collection is about 2.3%.
PAFAH1B3 inh – PAFAH1B3 enzyme inhibitors, primary screen, biochemical, fluorescence polarization, human | actives 0.28% (n = 340,000) | inhibition, % at 3.39 µM | recombinant PAFAH1B3, FP-rhodamine probe | AID 492972, 2010;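 active means inhibition above the screen-wide average of all tested compounds plus 3 SD, cut at about 25% in these data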;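 further: 0% = enzyme with DMSO only and 100% = wells lacking PAFAH1B3 protein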
Target sequence (Q15102 whole entry, looked up): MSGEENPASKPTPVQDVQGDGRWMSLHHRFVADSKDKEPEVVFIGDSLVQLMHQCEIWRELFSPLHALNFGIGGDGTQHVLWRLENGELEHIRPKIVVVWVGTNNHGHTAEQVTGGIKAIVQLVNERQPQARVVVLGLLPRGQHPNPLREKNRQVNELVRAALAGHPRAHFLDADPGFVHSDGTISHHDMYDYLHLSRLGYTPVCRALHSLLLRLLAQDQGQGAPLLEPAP
TDP2 absorb – human TDP2 enzyme inhibitors, primary screen, biochemical, epi absorbance, recombinant enzyme | Tyrosyl-DNA phosphodiesterase 2 (Homo sapiens), O95551 | inhibition, % at 12.8 µM | T5PNP hydrolysis, p-nitrophenol absorbance 415 nm | AID 720702, 2013 | actives 0.34% (n = 370,000);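 active means inhibition above the mean of all tested compounds plus 3 SD, set per campaign, cut at about 25% in these data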;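 further: 0% = DMSO with enzyme and 100% = buffer with substrate but no TDP2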
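test system = human TDP2 enzyme | input = TDP2 enzyme at 120 nM final | medium = 50 mM Tris-HCl pH 7.5 with Mg2+, KCl, DTT, BSA | also added = T5PNP substrate, 5 mM | times = 2 h at 37 °C | technique = epi absorbance | benchmarks = high control without enzyme, low control DMSO plus TDP2 | replication = each compound tested once, singlicate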
PAFAH2 FP inh – PAFAH2 enzyme inhibitors, primary screen, biochemical, fluorescence polarization, human; recombinant PAFAH2, FP-rhodamine activity probe; actives 0.99% (n = 340,000); AID 492956, 2010; inhibition, % at 3.39 µM;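 active means inhibition above the mean over all tested compounds plus 3 SD, cut at about 30% in these data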;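 further: inhibitors block probe labeling of enzyme so polarization drops; 0% = enzyme with DMSO and 100% = wells lacking PAFAH2 protein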
PAFAH1B2 FP inh – PAFAH1B2 enzyme inhibitors, primary screen, biochemical, fluorescence polarization, human; Platelet-activating factor acetylhydrolase IB subunit alpha2 (Homo sapiens), P68402; recombinant PAFAH1B2, FP-rhodamine activity probe; inhibition, % at 3.39 µM; actives 1.2% (n = 340,000);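 active means inhibition above the mean of all tested compounds plus 3 SD, cut at about 24% in these data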;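 further: 0% = enzyme with DMSO and 100% = wells lacking PAFAH1B2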
Target sequence (P68402 whole entry, looked up): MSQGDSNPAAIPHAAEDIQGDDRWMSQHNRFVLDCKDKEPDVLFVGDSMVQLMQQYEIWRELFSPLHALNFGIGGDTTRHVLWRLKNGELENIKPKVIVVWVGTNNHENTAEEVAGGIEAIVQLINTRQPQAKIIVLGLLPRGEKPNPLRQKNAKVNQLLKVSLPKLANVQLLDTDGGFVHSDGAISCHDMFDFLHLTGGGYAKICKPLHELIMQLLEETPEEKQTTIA
Apaf-1 inh – inhibitors of human Apaf-1 apoptosome, primary screen, biochemical, DEVD-Rh110 fluorescence, uHTS | actives 0.71% (n = 330,000) | inhibition, % at 20 µM | Apoptotic protease-activating factor 1 (Homo sapiens), O14727 | reconstituted apoptosome caspase-3 activity; active means inhibition of at least 40% at 20 µM;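 further: plate controls were DMSO wells for no effect and DEVD-CHO caspase inhibitor wells for full effect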
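Assay system – apoptosome proteins · Medium – Hepes buffer, pH 7.5 · Also added – cytochrome c with DEVD-Rh110 · Timing – 30 min compound preincubation, 50 min activation, room temperature · Detection – Rh110 fluorescence, excitation 480 nm, emission 540 nm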
Apaf-1 inh conf – Apaf-1 inhibitors, single-dose retest, confirmation, biochemical, fluorescence, DEVD-Rh110, 20 µM. shares compounds with Apaf-1 inh. reconstituted apoptosome, caspase-3 DEVD-Rh110 fluorescence. inhibition, % at 20 µM. actives 25% (n = 1,800). AID 504614, 2011;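 active means mean inhibition of at least 40% at 20 µM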;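 further: plate controls were DMSO wells for no effect and DEVD-CHO caspase inhibitor control wells for full effect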
Rh110 quench – Rh110 fluorescence interference by putative Apaf-1 inhibitors, confirmation, artefact control for Apaf-1 inhibitor project, biochemical, 20 µM; activation (fluorescence interference), % at 20 µM; shares compounds with Apaf-1 inh; 1,800 tested, under 10 active; AID 504615, 2011; quenched caspase reaction;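 active means signal rise of 40% or more at 20 µM, treated as a fluorescence artifact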
Fluor interf inh – fluorescence interference of Apaf-1 inhibitor hits, dose response, artefact control for Apaf-1 inhibitor project. shares compounds with Apaf-1 inh. fluorescence interference counterscreen, Apaf-1 assay format. IC50, µM. 460 tested, under 10 active. AID 588538, 2011; call rule not given here
* = called active by the depositor; . = no result shown.

SMILES | PAFAH1B3 inh | TDP2 absorb | PAFAH2 FP inh | PAFAH1B2 FP inh | Apaf-1 inh | Apaf-1 inh conf | Rh110 quench | others
CCSc1nnc(NC(=O)CSc2sc3c(O)cc(=O)[nH]c3c2C#N)s1 | 17 | -1 | 50* | 29* | 9 | . | .
O=S(=O)(NCc1ccccc1)c1ccc(F)cc1Br | 10 | 4 | -13 | 9 | -1 | . | .
CCCCCCNC(=O)C(=O)NCCc1ccc(Cl)cc1 | 7 | 5 | -4 | -2 | 5 | . | .
COC[C@H]1CCCN1c1cccc2c1S(=O)(=O)N(C1CC1)CC[C@@H](C)O2 | . | 3 | . | . | . | . | .
COc1ccc(-c2sc3cc4c(cc3c2C#CC2(N)CCCCC2)OCO4)cc1 | 13 | 2 | 7 | 6 | 72* | 35 | 8
O=C1/C(=N\S(=O)(=O)c2cccs2)C([n+]2ccc(CCCc3ccccc3)cc2)=C([O-])c2ccccc21 | . | -3 | . | . | 46* | 13 | -6
CC(=O)NC12CC3CC(C1)CC(C(=O)OCC(=O)Nc1c(F)cccc1F)(C3)C2 | 2 | 9 | 0 | 3 | -9 | . | .
OCCNC(=S)Nc1ccc2nsnc2c1 | 5 | -6 | -3 | 4 | 97* | 13 | 4
Brc1ccccc1Cn1nnc(-c2ccc(N3CCOCC3)cc2)n1 | . | -2 | . | . | . | . | .
COc1cccc2[nH]c(C(=O)NN)c(N)c12 | 19 | 19 | 26 | 8 | -1 | . | .
O=C(c1ccncc1)N1CC[C@H]2[C@H](CCCN2Cc2ccccc2)C1 | . | 0 | . | . | . | . | .
COc1ccc(OCCn2cc(/C=C(\C#N)C(=O)NCc3ccco3)c3ccccc32)cc1 | -6 | -2 | -11 | 1 | -2 | . | .
CC1(c2nnnn2-c2ccc(F)cc2)CCCC(=O)N1CCc1c[nH]c2ccccc12 (stereo not drawn) | . | -5 | . | . | . | . | .
CCC[C@@H](CN1CCC[C@H]1CN1C(N)=NC[C@H]1C(C)C)N1C[C@@H](Cc2ccccc2)N(CCCC2CCCC2)C1=N | 6 | -7 | -9 | -1 | 46* | 13 | 0
COCCN(CC1CCCN(C2Cc3ccccc3C2)C1)C(=O)c1ccc(C(C)=O)cc1 (stereo not drawn) | -1 | 7 | 21 | -2 | 7 | . | .
COCC(C)N1C(=O)Cc2c1nc(N)c1c(N)nc(N3CCN(c4ccccc4F)CC3)c(C#N)c21 (stereo not drawn) | 4 | -5 | 5 | 7 | 97* | 25 | 5
Oc1ccc(C=Nc2cccc3ccccc23)c(O)c1 | 0 | 16 | -5 | 6 | 81* | 18 | 13
CC(C)OCCCNC1=C(Cl)C(=O)c2ccccc2C1=O | . | 0 | . | . | 53* | 28 | 4
COC(=O)[C@]12C[C@H](CC(=O)NCc3ccccc3)C(=O)N(Cc3cccc4ccccc34)C1=C[C@H](COCc1ccccc1)O[C@@H]2C | . | 0 | . | . | . | . | .
COc1ccc(C(CNC(=O)c2cccc(NS(=O)(=O)c3ccc(C)c(F)c3)c2)N(C)C)cc1 (stereo not drawn) | 3 | -6 | 3 | 0 | 52* | 37 | -6
C[C@H]1COc2cc(Br)ccc2S(=O)(=O)N1Cc1cn(Cc2ccc(C(F)(F)F)cc2)nn1 | . | 4 | . | . | . | . | .
COc1ccc(CN2C(=O)Cc3c2nc(N)c2c(N)nc(N4CCOCC4)c(C#N)c32)cc1 | 6 | 0 | 6 | 7 | 86* | 25 | 22
C#CCOCCOCCOCCNc1nc(N2CCN(C(=O)Cn3cc(CCCCN)nn3)CC2)nc(N2CCN(C(=O)[C@H](CCCCN)n3cc(CCCC)nn3)CC2)n1 | 7 | -3 | 1 | 1 | 41* | 4 | -7
c1cc2c3c(cccc3c1)NC1(CCC3(CC1)Nc1cccc4cccc(c14)N3)N2 | 5 | 2 | -8 | 2 | 40* | 45* | 8 | Fluor interf inh=>100
CC(=O)c1ccc(Sc2nnnn2-c2ccccc2)c([N+](=O)[O-])c1 | -7 | 8 | 10 | 3 | 10 | . | .
SMILES | PAFAH1B3 inh | TDP2 absorb | PAFAH2 FP inh | PAFAH1B2 FP inh | Apaf-1 inh | Apaf-1 inh conf | Rh110 quench | others
Clc1ccccc1-c1nn2c(-c3ccncc3)nnc2s1 | 3 | . | 1 | 3 | 47* | 63* | 0 | Fluor interf inh=>100
Fc1ccc(/C=N/Nc2nn[nH]n2)cc1 | 2 | -3 | 4 | 8 | 2 | . | .
COc1ccc(C2CC(=O)N3CN(c4ccc(C)c(Cl)c4)CSC3=C2C#N)cc1 (stereo not drawn) | -7 | -6 | -3 | 9 | 47* | 8 | 0
COCCN1C=C2C(=O)C(C)(OC(=O)CCC(=O)OC)C(=O)C(Br)=C2C=C1c1ccc(OC)cc1 (stereo not drawn) | 8 | . | 1 | 13 | 77* | 84* | 7
CCN1CCN(Cc2ccc(NC(=O)c3ccc(C)c(NC(=O)c4ccc5n[nH]nc5c4)c3)cc2C(F)(F)F)CC1 | 1 | 0 | -1 | -1 | 1 | . | .
N=c1n(CC(=O)c2ccc(Br)cc2)c2ccccc2n1Cc1ccccc1 | 9 | 7 | -3 | -4 | 53* | -34 | 19
O=C(NC1CCC1)c1ccc(C#CC2CC2)c[n+]1[O-] | . | -3 | . | . | . | . | .
CC(C)(C)C1CCc2c(sc(NC(=O)c3cc(C4CC4)on3)c2C#N)C1 (stereo not drawn) | 2 | -4 | 11 | 15 | 19 | . | .
O=C1c2ccccc2C(=O)N1Cc1ccc2c(c1)OCO2 | 2 | -6 | -1 | 2 | -4 | . | .
O=C(NN=Cc1ccccc1C(F)(F)F)c1cc(-c2ccc(Cl)cc2)n[nH]1 | . | -1 | . | . | . | . | .
Nc1ccc(Oc2ncccn2)cc1 | 13 | -6 | 2 | 6 | 44* | 52* | 8 | Fluor interf inh=>100
O=[N+]([O-])c1cc2c(cc1C=Nc1ccccc1)OCO2 | 10 | . | 6 | 3 | 48* | 16 | 7
